Measurements reported in ChEMBL document CHEMBL1145471, “Small molecule regulators of autophagy identified by an image-based high-throughput screen” (Proc Natl Acad Sci U S A, 2007).

Tests used:
Format in all cases: functional
H4 [1] = test: Effect on FYVE-RFP+ vesicle intensity per cell in human H4 cells after 2 hrs relative to control; set-up: concentration or dose not given beside the values
How it was run: (§1)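 H4 cells stably expressing FYVE-RFP (H4-FYVE), grown in DMEM with 10% FBS, penicillin/streptomycin and 2 mM L-glutamine at 37°C, 5% CO2, seeded in 96-well plates and exposed to compound. Fixed in 4% paraformaldehyde, nuclei stained with 3 μg/ml DAPI, FYVE-RFP+ vesicles quantified by high-throughput fluorescence microscopy against DMSO control. Triplicate wells, mean ± SD.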

H4 [2] = test: Increase in long-lived protein degradation in human H4 cells after 1 hr relative to control; set-up: concentration or dose not given beside the values
H4 [3] = test: Increase in long-lived protein degradation in human H4 cells after 24 hrs relative to control; set-up: concentration or dose not given beside the values
H4 [4] = test: Increase in light chain 3-GFP+ autophagosome vesicle number per cell in human H4 cells at 5.8 uM after 24 hrs by high throughput fluorescence microscopy relative to control
How it was run: (§2)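 H4 cells stably expressing LC3-GFP were grown in DMEM with 10% FBS and 2 mM L-glutamine at 37°C, 5% CO2. They were exposed to each compound for 24 h, with DMSO as negative and rapamycin as positive control. Cells were then fixed in 4% paraformaldehyde and stained with 3 μg/ml DAPI. High-throughput fluorescence imaging scored LC3-GFP spot number, size and intensity, expressed relative to DMSO. Mean ± SD of triplicates; experiments repeated three times.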

H4 [5] = test: Induction of light chain 3-GFP level in human H4 cells at 5.8 uM after 24 hrs by high throughput fluorescence microscopy relative to control
How it was run: (§3)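 H4 cells stably expressing LC3-GFP, grown in DMEM with 10% FBS, penicillin/streptomycin and 2 mM L-glutamine at 37°C, 5% CO2. Cells were seeded in 96-well plates and exposed to library compounds at 3–12 μM for 24 h, then fixed in 4% paraformaldehyde and stained with 3 μg/ml DAPI. LC3-GFP spot number, size and intensity were measured by high-throughput fluorescence microscopy and expressed relative to DMSO. Triplicates, mean ± SD.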

H4 [6] = test: Increase in long-lived protein degradation in human H4 cells after 4 hrs relative to control; set-up: concentration or dose not given beside the values
H4 [7] = test: Increase in light chain 3-GFP+ autophagosome vesicle area per cell in human H4 cells at 5.8 uM after 24 hrs by high throughput fluorescence microscopy relative to control
How it was run: (§4)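 H4 cells stably expressing LC3-GFP, seeded in 96-well plates and exposed to compound for 24 h; screening concentrations were 3–12 μM, with rapamycin 0.22 μM and bafilomycin A1 0.40 μM. Cells fixed in 4% paraformaldehyde and stained with 3 μg/ml DAPI. Number, size and intensity of LC3-GFP spots measured by high-throughput fluorescence microscopy and expressed as percent of DMSO-treated wells. Rapamycin was the positive control. Triplicate wells, mean ± SD; experiments repeated three times.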

H4 [8] = test: Effect on FYVE-RFP+ vesicle intensity per cell in human H4 cells after 8 hrs relative to control; set-up: concentration or dose not given beside the values; how it was run: as §1
H4 [9] = test: Effect on FYVE-RFP+ vesicle intensity per cell in human H4 cells after 4 hrs relative to control; set-up: concentration or dose not given beside the values; how it was run: as §1
H4 [10] = test: Increase in light chain 3-GFP+ autophagosome vesicle intensity per cell in human H4 cells at 5.8 uM after 24 hrs by high throughput fluorescence microscopy relative to control; how it was run: as §2
H4 [11] = test: Increase in long-lived protein degradation in human H4 cells after 2 hrs relative to control; set-up: concentration or dose not given beside the values
H4 [12] = test: Induction of light chain 3-GFP level in human H4 cells at 9.0 uM after 24 hrs by high throughput fluorescence microscopy relative to control; how it was run: as §3
H4 [13] = test: Increase in light chain 3-GFP+ autophagosome vesicle number per cell in human H4 cells at 9.0 uM after 24 hrs by high throughput fluorescence microscopy relative to control; how it was run: as §3
H4 [14] = test: Increase in light chain 3-GFP+ autophagosome vesicle intensity per cell in human H4 cells at 9.0 uM after 24 hrs by high throughput fluorescence microscopy relative to control; how it was run: as §2
H4 [15] = test: Increase in light chain 3-GFP+ autophagosome vesicle area per cell in human H4 cells at 9.0 uM after 24 hrs by high throughput fluorescence microscopy relative to control; how it was run: as §4
H4 [16] = test: Decrease in FYVE-RFP+ vesicle intensity per cell in human H4 cells after 4 hrs relative to control; set-up: concentration or dose not given beside the values; how it was run: as §1
H4 [17] = test: Decrease in FYVE-RFP+ vesicle intensity per cell in human H4 cells after 8 hrs relative to control; set-up: concentration or dose not given beside the values; how it was run: as §1
H4 [18] = test: Decrease in FYVE-RFP+ vesicle intensity per cell in human H4 cells after 2 hrs relative to control; set-up: concentration or dose not given beside the values; how it was run: as §1
H4 [19] = test: Increase in light chain 3-GFP+ autophagosome vesicle intensity per cell in human H4 cells at 5.1 uM after 24 hrs by high throughput fluorescence microscopy relative to control; how it was run: as §2
H4 [20] = test: Induction of light chain 3-GFP level in human H4 cells at 5.1 uM after 24 hrs by high throughput fluorescence microscopy relative to control; how it was run: as §3
H4 [21] = test: Increase in light chain 3-GFP+ autophagosome vesicle area per cell in human H4 cells at 5.1 uM after 24 hrs by high throughput fluorescence microscopy relative to control; how it was run: as §4
H4 [22] = test: Increase in light chain 3-GFP+ autophagosome vesicle number per cell in human H4 cells at 5.1 uM after 24 hrs by high throughput fluorescence microscopy relative to control; how it was run: as §2
H4 [23] = test: Induction of light chain 3-GFP level in human H4 cells at 13.2 uM after 24 hrs by high throughput fluorescence microscopy relative to control
How it was run: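 H4 cells stably expressing LC3-GFP, kept in DMEM/10% FBS at 37°C, 5% CO2, were seeded in 96-well plates and exposed to compound for 24 h. Cells were then fixed in 4% paraformaldehyde and stained with 3 μg/ml DAPI. Automated fluorescence microscopy scored the number, size and intensity of LC3-GFP spots. Values are percent of DMSO wells, in triplicate, mean ± SD. Rapamycin served as positive control.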

H4 [24] = test: Increase in light chain 3-GFP+ autophagosome vesicle number per cell in human H4 cells at 13.2 uM after 24 hrs by high throughput fluorescence microscopy relative to control
How it was run: (§5)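 H4 cells stably expressing LC3-GFP, seeded in 96-well plates and exposed to compound for 24 h; fixed in 4% paraformaldehyde, nuclei stained with 3 μg/ml DAPI. Automated fluorescence microscopy scored number, size and intensity of LC3-GFP spots; values expressed relative to DMSO-treated wells, rapamycin positive control. Triplicate wells, mean ± SD; experiments repeated three times.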

H4 [25] = test: Increase in light chain 3-GFP+ autophagosome vesicle intensity per cell in human H4 cells at 13.2 uM after 24 hrs by high throughput fluorescence microscopy relative to control; how it was run: as §5
H4 [26] = test: Increase in light chain 3-GFP+ autophagosome vesicle area per cell in human H4 cells at 13.2 uM after 24 hrs by high throughput fluorescence microscopy relative to control; how it was run: as §5

Compound | Activity (H4 [1]) [%] | Activity (H4 [2]) [%] | Activity (H4 [3]) [%] | Activity (H4 [6]) [%] | Activity (H4 [8]) [%] | Activity (H4 [9]) [%] | Activity (H4 [11]) [%] | Activity (H4 [16]) [%] | Activity (H4 [17]) [%] | Activity (H4 [18]) [%] | further results
CCN(CC)CCCCCCCCOC(=O)c1cc(OC)c(OC)c(OC)c1 | 89.59 | 106.69 | 95.47 | 109.05 | 78.64 | 74.72 | 124.85 | – | – | – | Activity (H4 [4]): 170.87%; Activity (H4 [5]): 145.22%; Activity (H4 [7]): 201.59%; Activity (H4 [10]): 229.5%
O=C(Nc1ccccc1)c1cc([N+](=O)[O-])ccc1Cl | – | 106.33 | 89.29 | 93.22 | – | – | 87.58 | 44.5 | 29.9 | 40.32 | Activity (H4 [12]): 105.38%; Activity (H4 [13]): 128.11%; Activity (H4 [14]): 166.91%; Activity (H4 [15]): 137.98%
CC[C@H](C)[C@H](NS(=O)(=O)c1cccc2ccccc12)C(=O)N[C@H](C=O)Cc1c[nH]c2ccccc12 | 89.37 | 134.83 | 9.4 | 117.24 | 62.34 | 64.1 | 136.94 | – | – | – | Activity (H4 [19]): 199.27%; Activity (H4 [20]): 124.74%; Activity (H4 [21]): 172.38%; Activity (H4 [22]): 151.1%
O[C@H]1[C@H](O)[C@@H](O)CN2CC[C@H](O)[C@H]12 [CASTANOSPERMINE] | – | 83.53 | 85.6 | 88.75 | – | – | 84.26 | 40.02 | 36.45 | 37.35 | Activity (H4 [23]): 157.35%; Activity (H4 [24]): 156.81%; Activity (H4 [25]): 171.2%; Activity (H4 [26]): 174.29%
